The record followed here is ChEMBL document CHEMBL5674890, “Selective inhibition of CBP/p300 HAT by A-485 results in suppression of lipogenesis and hepatic gluconeogenesis” (Cell Death Dis, 2020).

Active and inactive are the calls of the source. No cut-off for these calls is given here.

In assay [1] the test system is Mus musculus. Description: Inhibition of hepatic lipogenesis in C57BL/6 mouse supplemented with high fat diet assessed as decrease in total cholesterol level at 20 mg/kg/day, ip administered for 1 week. The format is functional, organism-based. Particulars: time 1.0 weeks. The gist of the method:
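Male C57BL/6 mice received ip A-485 at 20 mg·kg−1·day−1 for 7 days, versus vehicle. NCD mice were 8 weeks old. HFD mice had been on high-fat diet for 14 weeks from 5 weeks of age. Liver triglyceride and total cholesterol content was determined. n = 5–9; mean ± SEM.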

Assay [2] concerns Mus musculus. Description: Inhibition of lipogenesis in C57BL/6 mouse supplemented with high-fat diet assessed as decrease in FABP4 mRNA expression at 20 mg/kg/day, ip administered for 1 week measured measured by RT-qPCR assay. The format is functional, organism-based. The conditions noted are these: time 1.0 weeks. The gist of the method:
(§1)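 Male C57BL/6 mice were fed high-fat diet for 14 weeks from 5 weeks of age, then injected ip with 20 mg·kg−1·day−1 for 7 days or given vehicle. Epididymal and inguinal WAT were weighed, examined by H&E, and analysed. Transcripts were measured by Trizol/SYBR Green RT-qPCR; proteins by western blot. n = 5–9; mean ± SEM.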

Assay [3] concerns the target T1, CREB-binding protein/Histone acetyltransferase p300 (Homo sapiens) (UniProt Q09472+Q92793). The assay can be described thus: Inhibition of CBP/p300 in mouse primary hepatocytes stimulated with 100 uM 8-Br-cAMP assessed as decrease in FOXO1 abundance in cytoplasm at 3 uM. The assay is classed as cell-based. Particulars: Primary hepatocyte. In a few lines: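 Primary mouse hepatocytes treated with 3 μM compound and 100 μM 8-Br-cAMP. Nuclear and cytoplasmic fractions separated with a commercial kit; FOXO1 detected by western blot.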

Assay [4] deals with Mus musculus. Description: Inhibition of lipogenesis in C57BL/6 mouse supplemented with normal chow diet assessed as decrease in DGAT2 mRNA expression at 20 mg/kg/day, ip administered for 1 week measured by RT-qPCR assay. The assay is classed as functional, organism-based. Particulars: time 1.0 weeks. The gist of the method: (§2)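 Eight-week-old male C57BL/6 mice on normal chow were given 20 mg·kg−1·day−1 ip daily for 7 days or vehicle. Epididymal WAT was collected. Lipogenic, adipogenic and fatty-acid-oxidation transcripts were quantified by Trizol extraction and SYBR Green RT-qPCR. FAS, ACC, PPARγ and C/EBPα protein were assessed by western blot. n = 5–9; mean ± SEM.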
On the technique in general: In qPCR the cycle at which signal appears reflects the starting amount.

The test system of assay [5] is Hepatocyte. Description: Inhibition of glucogenesis in mouse primary hepatocytes stimulated with 100 uM 8-Br-cAMP assessed as decrease in G6Pc mRNA expression at 3 uM measured after 8 hrs by RT-qPCR assay.
For assay [6], the system named is Mus musculus. The assay can be described thus: Anti-obesity activity in C57BL/6 mouse supplemented with high fat diet assessed as improvement in glucose tolerance at 20 mg/kg/day, ip administered for 1 week measured by intraperitoneal glucose tolerance test. The format is functional, organism-based. Particulars: time 1.0 weeks. In a few lines: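 High-fat diet mice (male C57BL/6, 14 weeks on HFD from 5 weeks of age), ip 20 mg·kg−1·day−1 for 7 days. 16 h fast, then glucose 2 g/kg body weight ip; blood glucose tracked during the test.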

In assay [7] the test system is Mus musculus. Description: Inhibition of lipogenesis in C57BL/6 mouse supplemented with high-fat diet assessed as decrease in C/EBPalpha protein expression at 20 mg/kg/day, ip administered for 1 week measured measured by western blot analysis. The assay is classed as functional, organism-based. The conditions noted are these: time 1.0 weeks. The gist of the method:
as §1
(In general: A western blot detects proteins with antibodies after separation by electrophoresis.)

Assay [8] deals with Mus musculus. The assay can be described thus: Inhibition of lipogenesis in C57BL/6 mouse supplemented with high-fat diet assessed as decrease in C/EBPalpha mRNA expression at 20 mg/kg/day, ip administered for 1 week measured measured by RT-qPCR assay. The format is functional, organism-based. Particulars: time 1.0 weeks. In a few lines: as §1
Assay [9] deals with Mus musculus. The assay can be described thus: Inhibition of lipogenesis in C57BL/6 mouse supplemented with high-fat diet assessed as decrease in gross size of WAT at 20 mg/kg/day, ip administered for 1 week. The format is functional, organism-based. Particulars: time 1.0 weeks. The gist of the method:
as §1

In the next assay the test system is Adipocyte. Description: Inhibition of lipogenesis in mouse adipocytes isolated stromal vascular cells assessed as decrease in ACC mRNA expression measured after 24 hrs by RT-qPCR assay. The assay is classed as functional, cell-based. In a few lines:
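Stromal vascular cells came from collagenase-digested inguinal WAT of C57BL/6 mice and were grown in DMEM/F12 with 10% FBS. At confluence, differentiation used insulin 5 μg/ml, dexamethasone 1 μM and IBMX 0.5 mM for 48 h, then insulin alone for 6 days. Fully differentiated day-8 adipocytes were exposed to A-485 for 24 h. Transcripts were quantified by RT-qPCR.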

Assay [10] deals with Mus musculus. The assay can be described thus: Inhibition of hepatic lipogenesis in C57BL/6 mouse supplemented with normal chow diet assessed as decrease in FAS protein expression at 20 mg/kg/day, ip administered for 1 week measured by western blot analysis. The format is functional, organism-based. The conditions noted are these: time 1.0 weeks. In a few lines:
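Normal-chow male C57BL/6 mice, 8 weeks old, were injected ip at 20 mg·kg−1·day−1 daily for 7 days or given vehicle. Liver tissue was homogenized in lysis buffer, and FAS and ChREBP protein were assessed by western blot. n = 5–9.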

For assay [11], the system named is Mus musculus. Description: Anti-obesity activity in C57BL/6 mouse supplemented with high fat diet assessed as decrease in fasting blood glucose at 20 mg/kg/day, ip administered for 1 week. The format is functional, organism-based. Particulars: time 1.0 weeks. In a few lines: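 Male C57BL/6 mice fed high-fat diet for 14 weeks from 5 weeks of age, then ip 20 mg·kg−1·day−1 for 7 days. Body weight, EchoMRI lean/fat mass, and random or 16 h-fasted blood glucose recorded, as the line states.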

The test system of assay [12] is Mus musculus. Description: Inhibition of hepatic lipogenesis in C57BL/6 mouse supplemented with normal chow diet assessed as effect on ACADVL mRNA expression at 20 mg/kg/day, ip administered for 1 week measured by RT-qPCR assay. The assay is classed as functional, organism-based. Particulars: time 1.0 weeks. In a few lines: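 Normal-chow male C57BL/6 mice, 8 weeks old, were injected ip at 20 mg·kg−1·day−1 daily for 7 days or given vehicle. Liver RNA was extracted with Trizol, and fatty-acid-oxidation gene transcripts were quantified by SYBR Green RT-qPCR. n = 5–9; mean ± SEM.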

Assay [13] concerns Mus musculus. Description: Inhibition of lipogenesis in C57BL/6 mouse supplemented with normal chow diet assessed as effect on UCP1 mRNA expression at 20 mg/kg/day, ip administered for 1 week measured by RT-qPCR assay. The conditions noted are these: time 1.0 weeks. The assay is classed as functional, organism-based. The gist of the method:
as §2

For assay [14], the target named is T1, CREB-binding protein/Histone acetyltransferase p300 (Homo sapiens). Description: Inhibition of CBP/p300 in human HEK293T cells expressing HA-FOXO1 stimulated with 100 uM 8-Br-cAMP assessed as decrease in FOXO1 abundance in nucleus at 3 uM measured after 24 hrs by immunofluorescence analysis. The assay is classed as cell-based. The conditions noted are these: time 3.0 hrs, in the assay text read “3 hrs” for “24 hrs”. In a few lines: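 HEK293T cells transfected with HA-FOXO1 plasmid for 24 h, then treated 3 h with 3 μM compound and 100 μM 8-Br-cAMP. Staining steps: fixed in 10% formalin, permeabilized 0.1% Triton X100, blocked 5% BSA, anti-HA (1:200) overnight at 4 °C, FITC secondary, DAPI. Localization imaged by fluorescence microscopy.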

For assay [15], the system named is Hepatocyte. Description: Inhibition of glucogenesis in mouse primary hepatocytes stimulated with 100 uM 8-Br-cAMP assessed as decrease in glucose production at 3 uM in combination with 2 mM metformin. The assay is classed as functional, cell-based. In a few lines:
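Primary mouse hepatocytes pretreated with 100 nM dexamethasone for 16 h. Glucose production then measured in glucose-free DMEM with 1 mM pyruvate, 10 mM lactate and 0.25% BSA, in the presence of 100 μM 8-Br-cAMP, with 3 μM compound plus 2 mM metformin. Medium glucose assayed colorimetrically. Three independent experiments.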

T1 sequence (Q09472 whole entry, looked up): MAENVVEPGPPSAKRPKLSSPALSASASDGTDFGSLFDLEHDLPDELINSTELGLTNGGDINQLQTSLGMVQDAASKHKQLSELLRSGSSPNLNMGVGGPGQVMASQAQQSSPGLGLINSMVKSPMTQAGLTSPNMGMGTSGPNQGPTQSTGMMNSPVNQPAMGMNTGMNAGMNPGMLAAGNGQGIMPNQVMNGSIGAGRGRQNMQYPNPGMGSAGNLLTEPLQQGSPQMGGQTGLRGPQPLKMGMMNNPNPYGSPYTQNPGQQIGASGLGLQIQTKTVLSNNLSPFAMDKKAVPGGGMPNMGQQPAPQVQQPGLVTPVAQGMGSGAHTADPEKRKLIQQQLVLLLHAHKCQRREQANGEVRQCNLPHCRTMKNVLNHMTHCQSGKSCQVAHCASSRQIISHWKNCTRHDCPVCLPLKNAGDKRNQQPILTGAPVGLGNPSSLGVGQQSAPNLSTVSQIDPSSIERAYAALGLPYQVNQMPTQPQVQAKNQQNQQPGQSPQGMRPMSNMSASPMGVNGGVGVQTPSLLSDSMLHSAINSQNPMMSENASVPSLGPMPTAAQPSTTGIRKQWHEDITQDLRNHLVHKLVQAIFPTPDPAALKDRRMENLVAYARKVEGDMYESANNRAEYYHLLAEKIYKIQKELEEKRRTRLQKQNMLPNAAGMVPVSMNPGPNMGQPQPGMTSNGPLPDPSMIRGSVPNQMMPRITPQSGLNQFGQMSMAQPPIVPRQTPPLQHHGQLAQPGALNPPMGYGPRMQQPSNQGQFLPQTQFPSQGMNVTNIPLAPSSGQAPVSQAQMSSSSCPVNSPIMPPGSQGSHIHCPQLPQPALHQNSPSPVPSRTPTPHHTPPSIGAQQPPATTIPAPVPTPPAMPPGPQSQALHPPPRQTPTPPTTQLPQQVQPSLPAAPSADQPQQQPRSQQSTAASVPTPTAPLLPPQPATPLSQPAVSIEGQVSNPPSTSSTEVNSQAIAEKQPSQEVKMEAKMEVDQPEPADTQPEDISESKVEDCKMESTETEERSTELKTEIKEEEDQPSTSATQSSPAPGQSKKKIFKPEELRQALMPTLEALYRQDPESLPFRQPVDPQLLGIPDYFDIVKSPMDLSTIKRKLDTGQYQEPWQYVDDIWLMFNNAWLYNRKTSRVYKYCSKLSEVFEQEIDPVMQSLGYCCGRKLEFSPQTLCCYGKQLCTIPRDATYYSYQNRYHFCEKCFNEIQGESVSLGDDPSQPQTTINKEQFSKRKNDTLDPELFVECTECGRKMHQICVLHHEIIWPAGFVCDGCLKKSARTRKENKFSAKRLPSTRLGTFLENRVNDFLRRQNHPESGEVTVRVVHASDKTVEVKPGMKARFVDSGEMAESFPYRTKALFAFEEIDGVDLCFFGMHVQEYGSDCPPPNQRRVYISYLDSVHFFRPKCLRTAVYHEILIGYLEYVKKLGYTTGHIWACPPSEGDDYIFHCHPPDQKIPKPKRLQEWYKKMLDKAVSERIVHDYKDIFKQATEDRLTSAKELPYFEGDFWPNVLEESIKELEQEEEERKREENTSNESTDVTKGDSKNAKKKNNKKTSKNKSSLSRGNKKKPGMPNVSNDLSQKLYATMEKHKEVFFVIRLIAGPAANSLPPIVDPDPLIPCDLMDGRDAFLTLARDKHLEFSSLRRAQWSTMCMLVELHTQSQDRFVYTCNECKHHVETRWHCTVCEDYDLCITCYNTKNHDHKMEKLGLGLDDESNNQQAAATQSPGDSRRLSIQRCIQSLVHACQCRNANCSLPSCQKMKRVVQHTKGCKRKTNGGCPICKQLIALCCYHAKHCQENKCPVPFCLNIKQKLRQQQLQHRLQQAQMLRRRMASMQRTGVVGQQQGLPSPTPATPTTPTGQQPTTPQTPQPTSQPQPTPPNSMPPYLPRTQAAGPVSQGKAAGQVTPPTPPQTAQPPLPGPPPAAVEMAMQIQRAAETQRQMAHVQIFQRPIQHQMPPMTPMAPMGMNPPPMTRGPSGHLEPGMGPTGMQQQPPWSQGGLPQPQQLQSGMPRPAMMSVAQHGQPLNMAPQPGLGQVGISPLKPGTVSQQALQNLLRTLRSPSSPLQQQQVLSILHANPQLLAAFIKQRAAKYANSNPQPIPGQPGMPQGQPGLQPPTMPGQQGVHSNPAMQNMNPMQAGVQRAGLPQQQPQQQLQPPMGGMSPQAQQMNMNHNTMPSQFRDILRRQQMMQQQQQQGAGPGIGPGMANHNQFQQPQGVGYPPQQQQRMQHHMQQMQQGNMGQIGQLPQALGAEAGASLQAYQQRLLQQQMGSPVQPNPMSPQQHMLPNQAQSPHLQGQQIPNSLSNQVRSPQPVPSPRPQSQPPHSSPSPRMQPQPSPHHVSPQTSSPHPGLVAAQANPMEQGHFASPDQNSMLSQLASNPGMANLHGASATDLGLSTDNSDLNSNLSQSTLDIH
T1 sequence (Q92793 whole entry, looked up): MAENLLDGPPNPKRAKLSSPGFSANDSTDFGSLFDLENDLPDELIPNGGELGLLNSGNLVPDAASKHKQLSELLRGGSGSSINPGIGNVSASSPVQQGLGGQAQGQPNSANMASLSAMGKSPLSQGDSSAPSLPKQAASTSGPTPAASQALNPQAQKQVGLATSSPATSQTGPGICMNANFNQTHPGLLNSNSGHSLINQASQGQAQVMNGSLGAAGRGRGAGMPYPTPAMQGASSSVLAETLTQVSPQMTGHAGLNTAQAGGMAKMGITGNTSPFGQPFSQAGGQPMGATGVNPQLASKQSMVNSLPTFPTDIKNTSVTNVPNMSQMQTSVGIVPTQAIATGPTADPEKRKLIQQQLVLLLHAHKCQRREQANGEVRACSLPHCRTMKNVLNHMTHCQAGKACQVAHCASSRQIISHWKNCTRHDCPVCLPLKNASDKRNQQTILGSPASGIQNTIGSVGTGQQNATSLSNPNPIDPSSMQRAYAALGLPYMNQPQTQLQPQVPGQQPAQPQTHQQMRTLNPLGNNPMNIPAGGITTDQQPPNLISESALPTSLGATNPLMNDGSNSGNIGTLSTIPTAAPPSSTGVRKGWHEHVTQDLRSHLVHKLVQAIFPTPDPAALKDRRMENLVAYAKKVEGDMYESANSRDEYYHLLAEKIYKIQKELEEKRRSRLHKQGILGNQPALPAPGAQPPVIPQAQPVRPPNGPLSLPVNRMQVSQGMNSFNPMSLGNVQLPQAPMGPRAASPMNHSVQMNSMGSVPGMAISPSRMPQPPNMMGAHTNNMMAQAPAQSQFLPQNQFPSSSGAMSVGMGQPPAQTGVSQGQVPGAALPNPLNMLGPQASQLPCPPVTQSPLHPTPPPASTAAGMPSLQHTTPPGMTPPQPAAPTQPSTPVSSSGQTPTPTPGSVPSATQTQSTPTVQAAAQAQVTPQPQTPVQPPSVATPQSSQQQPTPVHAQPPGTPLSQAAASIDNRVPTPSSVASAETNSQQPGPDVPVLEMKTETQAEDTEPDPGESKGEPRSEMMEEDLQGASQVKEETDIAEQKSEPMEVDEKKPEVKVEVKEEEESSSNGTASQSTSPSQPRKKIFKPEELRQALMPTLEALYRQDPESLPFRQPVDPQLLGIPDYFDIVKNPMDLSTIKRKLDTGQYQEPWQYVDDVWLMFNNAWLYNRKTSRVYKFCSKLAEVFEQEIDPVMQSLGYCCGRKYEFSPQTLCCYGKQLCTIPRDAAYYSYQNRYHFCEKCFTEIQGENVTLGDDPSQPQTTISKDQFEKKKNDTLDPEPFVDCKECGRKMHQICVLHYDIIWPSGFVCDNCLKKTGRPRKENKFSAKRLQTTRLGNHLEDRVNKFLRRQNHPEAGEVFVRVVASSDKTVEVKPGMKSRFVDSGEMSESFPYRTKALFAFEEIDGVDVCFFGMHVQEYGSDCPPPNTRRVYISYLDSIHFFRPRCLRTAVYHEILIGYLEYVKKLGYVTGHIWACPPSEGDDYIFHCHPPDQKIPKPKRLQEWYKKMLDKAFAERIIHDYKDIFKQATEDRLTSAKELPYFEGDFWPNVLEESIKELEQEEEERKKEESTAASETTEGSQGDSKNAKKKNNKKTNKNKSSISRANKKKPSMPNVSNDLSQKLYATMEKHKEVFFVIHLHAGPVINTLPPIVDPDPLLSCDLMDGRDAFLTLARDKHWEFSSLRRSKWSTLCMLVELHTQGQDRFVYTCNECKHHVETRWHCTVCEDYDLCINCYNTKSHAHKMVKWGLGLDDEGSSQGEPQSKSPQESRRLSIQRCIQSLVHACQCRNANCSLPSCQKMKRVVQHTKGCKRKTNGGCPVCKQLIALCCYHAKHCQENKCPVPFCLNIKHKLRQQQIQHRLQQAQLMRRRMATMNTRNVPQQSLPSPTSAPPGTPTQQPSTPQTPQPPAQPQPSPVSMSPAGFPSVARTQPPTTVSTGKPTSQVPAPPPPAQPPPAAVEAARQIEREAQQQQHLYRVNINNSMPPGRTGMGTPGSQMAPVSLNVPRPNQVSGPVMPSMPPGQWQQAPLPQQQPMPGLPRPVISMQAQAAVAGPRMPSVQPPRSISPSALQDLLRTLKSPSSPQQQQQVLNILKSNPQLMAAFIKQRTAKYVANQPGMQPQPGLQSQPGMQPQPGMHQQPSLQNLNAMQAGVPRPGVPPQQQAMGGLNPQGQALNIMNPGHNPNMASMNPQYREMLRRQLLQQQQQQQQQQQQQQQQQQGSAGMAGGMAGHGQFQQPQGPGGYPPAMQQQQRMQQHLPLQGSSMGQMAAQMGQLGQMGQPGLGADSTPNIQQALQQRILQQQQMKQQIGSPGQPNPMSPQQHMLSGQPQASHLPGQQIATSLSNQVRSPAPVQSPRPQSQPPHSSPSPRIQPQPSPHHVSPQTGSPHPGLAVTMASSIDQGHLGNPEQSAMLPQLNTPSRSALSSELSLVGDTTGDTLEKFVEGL

On to `CNC(=O)Nc1ccc2c(c1)CCS21OC(=O)N(CC(=O)N(Cc2ccc(F)cc2)[C@@H](C)C(F)(F)F)C1=O` (stereo partly specified), for which the inhibition entry (in the assay with Mus musculus [1]; with Mus musculus [2]; in assay [3]; with Mus musculus [4]; with Hepatocyte [5]; with Mus musculus [7]) was “Active” each time. Besides, the inhibition entry (in the assay with Mus musculus [8]; with Mus musculus [9]; in the assay on Adipocyte; in the assay on Mus musculus [10]; in [14]; with Hepatocyte [15]) was “Active” throughout. The result in the assay on Mus musculus [6] and in the assay on Mus musculus [11] was Active. Further, the inhibition result with Mus musculus [12] and in the assay on Mus musculus [13] was “inactive” each time.
